Source: PubChem
Shown are actives, neighbours in structure and some others; about 3% of the full set was active somewhere.
SENP6 block: blocks the human protease SENP6; Q9GZR1; Recombinant SENP6 catalytic domain, aminoluciferin luminescence; inhibition, % at 10 µM; hit rate 1.8% among 330,000;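 active = inhibition above about 50% at the single tested dose, limit read from the data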;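 note: plate controls were DMSO wells with enzyme for no effect and DMSO wells lacking enzyme for full effect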
SENP7 inh: blocks the human protease SENP7; Q9BQF6; recombinant SENP7, Z-RLRGG-aminoluciferin luminescence, 40 min; inhibition, % at 5 µM; hit rate 1.5% among 330,000;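 active = inhibition above about 50% at the single test dose, limit read from the data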;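 note: plate controls were DMSO with enzyme for no effect and no enzyme buffer wells for full effect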
SENP8 block-1: SENP8 (human) protease inhibition. Q96LD8. recombinant SENP8, Nedd8 substrate fluorescence. inhibition, % at 20 µM. hit rate 0.64% among 360,000. AID 602440; in the data active = inhibition mostly above about 40%, no sharp cut-off; inactive = mostly below about 27%
Target sequence (Q96LD8 whole entry, looked up): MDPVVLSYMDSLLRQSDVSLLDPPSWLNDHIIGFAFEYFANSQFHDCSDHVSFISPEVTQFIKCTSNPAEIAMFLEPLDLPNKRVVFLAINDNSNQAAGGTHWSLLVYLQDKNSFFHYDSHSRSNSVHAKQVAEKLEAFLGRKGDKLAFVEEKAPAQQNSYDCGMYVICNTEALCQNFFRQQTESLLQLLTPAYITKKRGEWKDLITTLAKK
SENP8 block-2: blocks the human protease SENP8. purified SENP8, Z-RLRGG-aminoluciferin cleavage, luminescence. inhibition, % at 10 µM. hit rate 1.2% among 330,000. AID 2540; in the data active = inhibition above about 50%
Apaf-1 inh: human Apaf-1 inhibition. AID 489030. inhibition, % at 20 µM. reconstituted apoptosome caspase-3 activity, DEVD-Rh110 fluorescence. O14727. hit rate 0.71% among 330,000; active = inhibition of at least 40% at 20 µM;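 note: plate controls were DMSO wells for no effect and DEVD-CHO caspase inhibitor wells for full effect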
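Assay system – apoptosome proteins · Medium – Hepes buffer, pH 7.5 · Also added – cytochrome c with DEVD-Rh110 · Timing – 30 min compound preincubation, 50 min activation, room temperature · Detection – Rh110 fluorescence, excitation 480 nm, emission 540 nm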
UBC13 polyUb: inhibitors of human UBC13 polyubiquitin chain formation. hit rate 0.47% among 330,000. inhibition, % at 20 µM. P61088. TR-FRET; in the data active = inhibition above about 45%, passing the limit was not always enough
Target sequence (P61088 whole entry, looked up): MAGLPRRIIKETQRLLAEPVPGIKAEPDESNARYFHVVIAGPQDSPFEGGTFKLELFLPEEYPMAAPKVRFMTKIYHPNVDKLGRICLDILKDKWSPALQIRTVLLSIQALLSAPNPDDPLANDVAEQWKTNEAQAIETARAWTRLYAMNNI
SENP8 confirm: human SENP8 inhibition, confirmed | shares compounds with SENP7 inh | Recombinant SENP8, Z-RLRGG-aminoluciferin luminescence, 60 min | inhibition, % at 12.5 µM | hit rate 40% among 6,200 | AID 488912;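 active = mean inhibition across replicates above about 50%, limit read from the data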
SENP6 confirm: human SENP6 inhibition, confirmed; shares compounds with SENP7 inh; recombinant SENP6, Z-RLRGG-aminoluciferin luminescence; inhibition, % at 12.5 µM; hit rate 58% among 6,200; AID 488915
SENP7 confirm: human SENP7 inhibition, confirmed. shares compounds with SENP7 inh. recombinant SENP7, Z-RLRGG-aminoluciferin luminescence, 40 min. inhibition, % at 12.5 µM. hit rate 69% among 6,200
Casp3 select: caspase-3 inhibition (SENP selectivity assay); shares compounds with SENP7 inh; purified caspase-3, Z-DEVD-aminoluciferin luminescence, 60 min; inhibition, % at 12.5 µM; hit rate 60% among 6,200; AID 488918;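 active = mean inhibition above about 50%, limit read from the data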;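 note: plate controls were enzyme with DMSO for no effect and wells without caspase-3 for full effect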
Target sequence (P42574 28-227 limits assumed): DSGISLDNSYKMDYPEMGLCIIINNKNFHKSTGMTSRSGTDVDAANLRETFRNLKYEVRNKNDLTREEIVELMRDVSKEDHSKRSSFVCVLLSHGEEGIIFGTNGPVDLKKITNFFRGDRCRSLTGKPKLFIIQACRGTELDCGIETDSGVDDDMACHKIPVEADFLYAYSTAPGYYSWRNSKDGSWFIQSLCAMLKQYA
Luc interf: luminescence interference (SENP counter-screen); shares compounds with SENP7 inh; Pre-incubated SENP8/Z-RLRGG-aminoluciferin, luciferase luminescence interference; inhibition, % at 12.5 µM; hit rate 39% among 6,200; AID 488919;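 active = mean inhibition above about 50% when retested at one dose, limit read from the data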;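 note: plate controls were DMSO wells with completed reaction for no effect and substrate without enzyme for full effect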
An asterisk follows results filed as active; i = inactive; nt = no result given.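 Rule for the calls, unless noted: active = mean inhibition above about 50% in the one-dose retest (limit read from the data); inactive = the rest.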

SMILES | SENP6 block | SENP7 inh | SENP8 block-1 | SENP8 block-2 | Apaf-1 inh | UBC13 polyUb | SENP8 confirm | SENP6 confirm | SENP7 confirm | Casp3 select | Luc interf
COc1ccc(-c2cn(Cc3ccc(C(N)=O)cc3)c(-c3ccncc3)n2)cc1 | 72* | 68* | -494 | 61* | -7 | 5 | 71* | 69* | 91* | 76* | 54*
COc1ccccc1OCC(=O)N/N=C1\CCCCc2ccccc21 | 1 | 0 | 16 | -4 | -1 | -4 | nt | nt | nt | nt | nt
CC(C)(C)c1ccc(C(=O)C2CCCN(C(=O)c3ccccn3)C2)cc1 (stereo not given) | 5 | 102* | 5 | 2 | 12 | -4 | -9 | -7 | -10 | 0 | 4
CCCOc1ccc(C(=O)NNC(=S)NC(=O)c2ccccc2)cc1 | 14 | 9 | 19 | 3 | 14 | -22 | nt | nt | nt | nt | nt
Cc1cccc(/C=N\Nc2cn[nH]c(=O)c2Cl)c1 | 76* | 71* | -193 | 55* | -3 | 2 | 71* | 67* | 88* | 76* | 45
CCc1cccc(NC(=S)Nc2cccc3ccccc23)c1 | 78* | 27 | -392 | 43 | 79* | -28 | 12 | 8 | 1 | -2 | -3
N#Cc1c(N2CCCC2)nsc1-c1ccccc1 | 60* | 20 | -24 | 42 | 7 | 6 | 30 | 34 | 25 | 44 | 52*
O=C(O)c1ccc(N/N=C/c2cn(Cc3ccccc3F)c3ccccc23)cc1 | 84* | 47 | -421 | 88* | -7 | 8 | 96* | 95* | 99* | 44 | 40
CN(Cc1ccccc1)C(=O)c1csc([C@H]2C[C@H](O)[C@@H](CO)O2)n1 | nt | nt | 9 | nt | nt | nt | nt | nt | nt | nt | nt
N#Cc1ccccc1C[C@H](N)C(=O)NC[C@H]1O[C@@H](n2cnc3c(N)ncnc32)[C@H](O)[C@@H]1O | nt | nt | 14 | nt | nt | nt | nt | nt | nt | nt | nt
Cc1ccc(-c2nc3ccsc3c(=O)o2)cc1 | 55* | 52* | 27 | -13 | 26 | -1 | 37 | 30 | 67* | 16 | 56*
CCn1cc(/C=C(\NC(=O)c2ccccc2F)C(=O)N2CCN(C)CC2)c2ccccc21 | nt | nt | 10 | nt | nt | nt | nt | nt | nt | nt | nt
Fc1cccc2sc(N3CCCCC3)nc12 | 59* | 39 | 1 | 25 | 7 | 19 | -19 | 16 | 71* | 45 | 5
CC(C)(C)OC(=O)NCCCC[C@H](NC(=O)c1nc[nH]c1C(=O)N1CCc2ccccc2C1)C(=O)OC(C)(C)C | -4 | 1 | 12 | 1 | 28 | -8 | nt | nt | nt | nt | nt
CCCS(=O)(=O)NC(=O)C1(C)CCCN(C(=O)c2cc(C)nn2C(C)(C)C)C1 (stereo not given) | nt | nt | 6 | nt | nt | nt | nt | nt | nt | nt | nt
N=C1S/C(=C\c2ccco2)C(=O)N1c1nccs1 | 58* | -6 | 14 | 53* | 1 | 3 | -14 | -1 | 23 | 31 | 2
Cc1csc(NC(=O)c2cccn2C)n1 | 82* | 91* | 9 | 76* | -25 | 10 | 76* | 75* | 96* | 93* | 84*
COc1cc(O)sc1C=Nc1ccc(Cl)cc1 | 95* | 91* | -8 | 82* | -2 | -7 | 85* | 87* | 100* | 84* | 57*
CCCCN1C(C)=CC(=C2C(=O)c3ccccc3C2=O)C=C1C | 60* | 5 | 22 | 46 | -2 | -15 | 61* | 60* | 81* | 85* | -1
O=C(c1ccccc1)c1nnc(-c2ccncc2)o1 | 58* | 57* | 28 | 44 | -1 | 1 | 68* | 64* | 86* | 88* | 57*
CC(C)c1ccc(NC(=O)Nc2nnc([C@@H]3C[C@H](O)[C@@H](CO)O3)s2)cc1 | nt | nt | 10 | nt | nt | nt | nt | nt | nt | nt | nt
COc1ccc2nc(N(CCN(C)C)C(=O)c3ccc(C(=O)c4ccccc4)cc3)sc2c1 | 3 | -1 | 15 | 1 | 17 | 20 | nt | nt | nt | nt | nt
COc1ccc(N2CCN(CCCNC(=O)CCCn3c(=O)[nH]c4ccsc4c3=O)CC2)cc1 | -2 | -4 | 10 | 3 | 3 | 14 | nt | nt | nt | nt | nt
Nc1ccc(-c2nnc(-c3ccc(N)cc3)o2)cc1 | 1 | 7 | -302 | -11 | 8 | 3 | nt | nt | nt | nt | nt
CC1(C(=O)NC2CCc3ccccc32)CCN1CCc1ccccc1 (stereo not given) | nt | nt | 19 | nt | nt | nt | nt | nt | nt | nt | nt
SMILES | SENP6 block | SENP7 inh | SENP8 block-1 | SENP8 block-2 | Apaf-1 inh | UBC13 polyUb | SENP8 confirm | SENP6 confirm | SENP7 confirm | Casp3 select | Luc interf
COc1ccc2nc(Nc3ccccc3)sc2c1 | 56* | 84* | -1 | 70* | 7 | -2 | 88* | 88* | 98* | 61* | 84*
Cc1ccc(N2CCN(/N=C/C(Cl)=C/c3ccccc3)CC2)cc1 | -21 | 1 | 16 | 6 | -19 | 10 | nt | nt | nt | nt | nt
O=C(/C=C/c1ccc(Cl)cc1Cl)NCc1ccncc1 | -29 | -9 | 7 | -15 | -2 | -8 | nt | nt | nt | nt | nt
C[C@H](O)[C@@H]1C(=O)N2CCc3c([nH]c4ccccc34)[C@@H]2C[C@@H]1N(C)Cc1ccc(Cl)cc1 | nt | nt | -318 | nt | nt | nt | nt | nt | nt | nt | nt
CCNC(=S)NNC(=O)c1cc(-c2cccc(OC)c2)nc2ccccc12 | 57* | 11 | -56 | 41 | 14 | -17 | 64* | 60* | 79* | 85* | 71*
COCCCn1c(=O)c2sccc2n(Cc2ccccc2)c1=O | -1 | -7 | 12 | 0 | -5 | 10 | nt | nt | nt | nt | nt
O=C(O)C(=O)Nc1nc(-c2ccc3c(c2)OCCO3)cs1 | 73* | 24 | -23 | 44 | 2 | -2 | 67* | 66* | 89* | 88* | 76*
CCOC(=O)c1cc2ccccc2n1C1CCN(C)CC1 | nt | nt | -4 | nt | nt | nt | nt | nt | nt | nt | nt
COc1ccc(NC(=O)c2ccc(N3CCCC3=O)cc2)cc1Cl | 24 | 54* | 5 | -8 | 0 | 6 | -6 | -1 | 4 | 6 | 0
O=S(=O)(Nc1nc2ccccc2nc1N1CCc2ccccc2C1)c1ccc(Br)cc1 | nt | nt | -297 | nt | nt | nt | nt | nt | nt | nt | nt
CC(C)Cc1ccc(-c2cc3nc(NCCc4ccc(S(N)(=O)=O)cc4)ccn3n2)cc1 | nt | nt | i | nt | nt | nt | nt | nt | nt | nt | nt
COc1ccc2nc(NC(C)=O)sc2c1 | -5 | 31 | 28 | 5 | -1 | 6 | nt | nt | nt | nt | nt
C(=C\c1ccco1)/c1nc2ccccc2[nH]1 | -11 | -1 | -348 | 10 | 15 | -14 | nt | nt | nt | nt | nt
O=C(Nc1cnc2sccn2c1=O)c1ccc(Cl)cc1Cl | 29 | 56* | -23 | -9 | 8 | -2 | 14 | 13 | 35 | 53* | 16
